Experiment [1] can be described thus: inhibitors of TNFa-induced NFkB p65 translocation, primary screen, imaging, HUVEC, MLSMR starter and 10KST1 sets (AID 438).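 For inhibition: signal is the nuclear over cytoplasmic p65 intensity ratio per well.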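 Note: compound added about 3h40 before a 20 min TNFalpha stimulation.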 Conditions: HUVEC TNFa-induced p65 nuclear translocation; cell count: measured here: nuclei count (cytotoxicity indicator), at 2.08 µM; inhibition: at 2 µM, stronger effect = higher value, 0% TNFa-plus-vehicle, 100% no-TNFa wells.
Experiment [2] can be described thus: inhibitors of E-selectin induction by TNFa, primary screen, imaging, HUVEC, immunofluorescence, MLSMR starter and 10KST1 sets (AID 487;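 active = visually confirmed hit in the image check and inhibition above 20%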;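 for inhibition: signal is fraction of cell area covered by stained E-selectin grains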;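 for nuclei count: 100% = median nuclei count of all wells on the same plate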). Conditions: HUVEC TNFalpha-induced E-selectin immunofluorescence imaging, at 2 µM; inhibition: stronger effect = higher value; nuclei count: measured here: cell number, toxicity.
Experiment [3] in a line: DUSP6 inhibitors restoring Erk phosphorylation by chemical complementation, primary imaging in DUSP6-transfected HeLa (AID 609;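 active = compounds giving at least 50% inhibition in the cell-based MKP-3 phosphatase rescue imaging test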;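 for inhibition: phospho-Erk level distribution per well compared with pooled transfected vehicle control wells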). Conditions: HeLa MKP-3 transfected, phospho-Erk imaging KS statistic, at 10 µM, cells stimulated with TPA for 15 min.
In experiment [4] the target is Dual specificity protein phosphatase 6 (Homo sapiens) (UniProt Q16828). The description is as above. Conditions: HeLa MKP-3 transfected, phospho-Erk imaging KS statistic; at 10 µM; stronger effect = higher value; cells stimulated with TPA for 15 min.
Sequence of Dual specificity protein phosphatase 6 (Homo sapiens) (Q16828 whole entry, looked up): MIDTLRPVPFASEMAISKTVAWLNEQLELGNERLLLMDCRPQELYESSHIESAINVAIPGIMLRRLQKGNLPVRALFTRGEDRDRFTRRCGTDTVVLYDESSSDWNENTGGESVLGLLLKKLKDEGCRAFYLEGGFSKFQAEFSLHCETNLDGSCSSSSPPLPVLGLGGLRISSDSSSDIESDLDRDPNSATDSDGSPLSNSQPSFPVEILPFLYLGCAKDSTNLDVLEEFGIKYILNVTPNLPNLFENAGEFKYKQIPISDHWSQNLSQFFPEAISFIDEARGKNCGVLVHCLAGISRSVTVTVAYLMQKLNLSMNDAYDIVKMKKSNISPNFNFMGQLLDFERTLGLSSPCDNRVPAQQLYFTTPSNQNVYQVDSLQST
Experiment [5] concerns the target Voltage-gated potassium channel subunit beta-2 (Rattus norvegicus) (UniProt P62483). Kind of experiment: KvBeta enzyme negative modulators, primary screen, biochemical, NADPH fluorescence (AID 622;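 active = fluorescence slope higher than the sample average by over 3 SD, cut at about -0.22 in these data, passing the limit was not always enough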;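 note: slope of raw intensity against log time taken from 70 to 1610 s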). Conditions: recombinant KvBeta, 4-cyanobenzaldehyde reduction, at 10 µM, stronger effect = higher value.
Experiment [6] has the same target. Nature of the experiment: KvBeta positive modulators, primary screen, biochemical, NADPH fluorescence (AID 623;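 active = NADPH fluorescence slope more negative than the mean of all samples by about 3 SD, 99.7% confidence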;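 note: fluorescence intensity change per second fitted from 20 to 320 s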). Conditions: Recombinant KvBeta, NADPH fluorescence decrease slope, 10 min; at 10 µM; stronger effect = lower value.
The target of experiment [7] is Alpha-2C adrenergic receptor (Homo sapiens) (UniProt P18825). Nature of the experiment: modulators of alpha2C/GIRK thallium flux, primary screen, cell-based, HEK293 alpha2C/GIRK1/2 (AID 624;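 active = fluorescence slope after compound addition differing from the mean of all screened samples at 99.7% confidence, in either direction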;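 note: slope of fluorescence ratio to pre-addition baseline per second over 15 to 24 s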). Conditions: thallium flux BTC fluorescence, at 10 µM, actives lie on both sides.
Sequence of Alpha-2C adrenergic receptor (Homo sapiens) (P18825 whole entry, looked up): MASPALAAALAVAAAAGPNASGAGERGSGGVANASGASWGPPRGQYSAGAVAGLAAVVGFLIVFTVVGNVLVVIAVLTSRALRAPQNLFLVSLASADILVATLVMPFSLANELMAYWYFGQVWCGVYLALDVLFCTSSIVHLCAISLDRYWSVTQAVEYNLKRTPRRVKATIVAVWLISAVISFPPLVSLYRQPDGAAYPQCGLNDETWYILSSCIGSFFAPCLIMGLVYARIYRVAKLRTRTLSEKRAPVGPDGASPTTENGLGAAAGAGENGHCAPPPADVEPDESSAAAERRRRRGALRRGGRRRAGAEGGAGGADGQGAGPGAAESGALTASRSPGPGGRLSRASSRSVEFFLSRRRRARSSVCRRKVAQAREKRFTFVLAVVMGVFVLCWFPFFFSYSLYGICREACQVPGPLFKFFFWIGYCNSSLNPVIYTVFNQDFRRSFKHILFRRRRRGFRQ
The nature of experiment [8]: inhibitors of larval lipid processing in zebrafish, primary screen, whole organism, PED6 fluorescence, gall bladder and intestine (AID 686;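 active = a full or partial loss of lipid-probe fluorescence in the fish gall bladder, intestine or both, judged by eye; inactive = no fluorescence loss, or compound toxic to the fish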;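 note: signal comes from phospholipase A2 cleavage of quenched PED6 carried via bile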). Conditions: Zebrafish larvae PED6 lipid processing, fluorescence scoring; screened at 20 µM (by protocol). In outline: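 Doses: 20 µM single dose. Test system: live zebrafish larvae aged 5-7 days, whole organism. Quantity: five larvae per well. Measured by: By-eye fluorescence microscopy. Reagent: ingested quenched lipid PED6 at 100 nM. Read-out: visual per-well fluorescence inhibition score. Times: overnight exposure of larvae to compound plus PED6.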

A short description of experiment [9]: inhibitors of Chlamydomonas gravitaxis, primary screen, whole organism, Chlamydomonas reinhardtii, WT vs cilia-less mutant, absorbance, 96-well (AID 463189;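 active = inhibition at or above 50% relative to wild type and mutant plate controls; inactive = inhibition below 50%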;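 note: 0% = wild type cc124 cells in DMSO and 100% = ciliumless bld1 mutant cells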). Conditions: OD600 absorbance, 2 days, at 10 µM, stronger effect = higher value.
Where [10] appears, read: measured here: cell density z-score.
Where [11] appears, read: measured here: nuclear c-Myc green intensity z-score.
Where [12] appears, read: measured here: nuclear pErk red intensity z-score, stronger effect = higher value.

Active and inactive are the calls of the source.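 Rule for the calls, unless noted: active = inhibition above 20% together with a positive visual image hit; inconclusive = visual image hit but inhibition not above 20%; inactive = no visual image hit.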

One may read the inhibition as the relative decrease from the control value, in per cent.

Sequence of Voltage-gated potassium channel subunit beta-2 (Rattus norvegicus) (P62483 whole entry, looked up): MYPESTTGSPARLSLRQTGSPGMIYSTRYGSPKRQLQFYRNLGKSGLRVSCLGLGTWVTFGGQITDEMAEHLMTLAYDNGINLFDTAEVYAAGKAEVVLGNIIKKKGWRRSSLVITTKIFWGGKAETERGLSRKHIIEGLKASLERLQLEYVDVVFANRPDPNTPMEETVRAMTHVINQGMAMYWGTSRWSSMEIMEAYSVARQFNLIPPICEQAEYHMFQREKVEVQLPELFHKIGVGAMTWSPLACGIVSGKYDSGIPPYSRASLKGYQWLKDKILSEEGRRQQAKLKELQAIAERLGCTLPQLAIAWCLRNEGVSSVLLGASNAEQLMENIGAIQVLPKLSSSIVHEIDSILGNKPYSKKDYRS

As for `CCOc1cccc(-c2nn3c(-c4ccccn4)nnc3s2)c1`, in [1], the cell count is 649. Moreover, the inhibition was -3.2% (inactive) in [1], -78% (inactive) in experiment [2], -9.66% (inactive) in [4] and 23.8% (inactive) in [9]. Further, in experiment [2], the nuclei count worked out at 150%. The z-score is 0.204 in experiment [3] (setting [10]), -0.822 in experiment [3] (setting [11]) and 0.934 in experiment [3] (setting [12]). In experiment [5], the fluorescence slope is -0.427 (inactive). Further, the NADPH fluorescence slope in experiment [6] is -4.9e-05 (inactive). Further, in [7], the slope is 0.00726 (inactive). Further, the outcome in experiment [8] was inactive.
As to `Cc1ccc2[nH]c3c(N4CCN(Cc5ccc6c(c5)OCO6)CC4)ncnc3c2c1`, the cell count in experiment [1] was determined as 390. Moreover, the inhibition was -21.4% (inactive) in [1], -47.6% (inactive) in [2], -3.5% (inactive) in experiment [4] and 140% (active) in [9]. In experiment [2], this compound yielded a nuclei count of 168%. In addition, the values for the z-score in [3] (setting [10]), in experiment [3] (setting [11]) and in experiment [3] (setting [12]) were -0.222, 0.595 and -3.73, respectively. In experiment [5], the fluorescence slope was -0.396 (inactive). For the same compound, in [6], the NADPH fluorescence slope was -0.000159 (inactive). Also, in [7], the slope was 0.00427 (inactive). In addition, in experiment [8], the outcome was “inactive; toxic”.
Take `C/C=C/c1ccccc1OCc1ccc(C(=O)O)o1`: the cell count in experiment [1] is 540. Further, the inhibition in experiment [1] was -2.1% (inactive); in experiment [2] it was 9.9% (inactive); in [4] it was 0.671% (inactive); in [9], -4.22% (inactive). The compound further gave a nuclei count in [2] of 98.3%. In addition, the z-score was -2.68 in experiment [3] (setting [10]), 0.479 in [3] (setting [11]) and 0.66 in experiment [3] (setting [12]). Besides, in [5], the fluorescence slope is -0.571 (inactive). In experiment [6], the NADPH fluorescence slope was -6.2e-05 (inactive). Further, the slope in experiment [7] was 0.00529 (inactive). Moreover, the compound was classed as inactive in [8].
As for `CSc1nnc2n(C3CCCCC3)c(=O)c3c4c(sc3n12)CCCC4`, the cell count in [1] came out at 609. Moreover, the inhibition in experiment [1] was -10.6% (inactive); in [2], -12.8% (inactive); in [4], -2.07% (inactive); in experiment [9], -18.3% (inactive). Besides, the nuclei count in [2] is 111%. The z-score in [3] (setting [10]) is -0.921; in experiment [3] (setting [11]), -0.992; in [3] (setting [12]) it was -0.882. Besides, the fluorescence slope in experiment [5] is -0.502 (inactive). Also, the NADPH fluorescence slope in [6] was -0.000304 (inactive). Moreover, the slope in experiment [7] was 0.0054 (inactive). Moreover, the result in experiment [8] was inactive.
`O=C1CC(c2ccco2)CC(O)=C1C=Nc1cc(Cl)ccc1O` (centres undefined): the cell count in experiment [1] came to 416. Also, the inhibition is -17% (inactive) in experiment [1], -77.9% (inactive) in [2], 1.04% (inactive) in experiment [4] and 17.7% (inactive) in [9]. In experiment [2], this compound had a nuclei count of 152%. In addition, the z-score in [3] (setting [10]) is -1.18; in experiment [3] (setting [11]), -0.564; in experiment [3] (setting [12]), 1.32. Also, the fluorescence slope in [5] was -0.386 (inactive). For the same compound, in experiment [6], the NADPH fluorescence slope is -5.2e-05 (inactive). Also, the slope in experiment [7] is 0.00522 (inactive). In addition, the compound was called inactive in experiment [8].
As to `CC(=O)Nc1cccc(NC(=O)CSc2nc(C)c(C)c(C)c2C#N)c1`, the cell count in experiment [1] turned out to be 546. The inhibition in [1] was -8.2% (inactive); in experiment [2], 28% (inactive); in experiment [4], -4.27% (inactive); in [9], -2.25% (inactive). The compound also displayed a nuclei count in [2] of 174%. Besides, the z-score was 0.636 in experiment [3] (setting [10]), 0.622 in experiment [3] (setting [11]) and -1.1 in experiment [3] (setting [12]). Moreover, the fluorescence slope in [5] is -0.4 (inactive). In addition, the NADPH fluorescence slope in experiment [6] was -9.2e-06 (inactive). In [7], the slope was 0.0055 (inactive). Besides, the outcome in experiment [8] was inactive.
On to `COc1cc(NC2=CC(=O)CC(C)(C)C2)cc(OC)c1OC`, for which the cell count in experiment [1] was found to be 584. Further, the inhibition in experiment [1] is -15% (inactive); in [2], -72.4% (inactive); in experiment [4], -1.98% (inactive); in experiment [9] it was -4.05% (inactive). This compound displayed a nuclei count in [2] of 141%. Further, the z-score in experiment [3] (setting [10]) was -0.351; in experiment [3] (setting [11]), -0.143; in [3] (setting [12]), 0.715. Also, in [5], the fluorescence slope was -0.488 (inactive). Moreover, in [6], the NADPH fluorescence slope was -3.8e-05 (inactive). For the same compound, in experiment [7], the slope is 0.00597 (inactive). Besides, the outcome in experiment [8] was inactive.
On to `CC(=O)c1cc(CN2CCCCC2)cc(OC(C)C)c1`, for which, in [1], the cell count was 667. The inhibition in [1] was -6.7% (inactive); in [2] it was -53.2% (inactive); in experiment [4] it was -3.98% (inactive); in [9], 10.4% (inactive). This compound also had a nuclei count in [2] of 172%. The z-score in experiment [3] (setting [10]) was 0.66; in experiment [3] (setting [11]) it was -1.57; in [3] (setting [12]) it was 1.24. In addition, in experiment [5], the fluorescence slope is -0.505 (inactive). Moreover, in [6], the NADPH fluorescence slope was -5.3e-05 (inactive). The slope in experiment [7] is 0.00431 (inactive). Further, the call in [8] was inactive.
For `CCN1C(=O)CC(N2CCN(c3ccc(OC)cc3)CC2)C1=O` (centres undefined), in experiment [1], the cell count came to 489. The inhibition in [1] was -27.6% (inactive); in experiment [2], -368% (inactive); in [4], 16.1% (inactive); in [9], 5.49% (inactive). For the same compound, the nuclei count in experiment [2] was 154%. The z-score in experiment [3] (setting [10]) was 1.11; in [3] (setting [11]) it was -0.53; in [3] (setting [12]), -0.692. The fluorescence slope in experiment [5] was -0.537 (inactive). In experiment [6], the NADPH fluorescence slope is -6.5e-05 (inactive). The slope in experiment [7] is 0.00497 (inactive). In experiment [8], the compound was called inactive.
As for `CCCCOC(=O)Nc1ccc(S(=O)(=O)Nc2nc(C)cc(C)n2)cc1`, the cell count in experiment [1] was determined as 515. The inhibition was -10.1% (inactive) in experiment [1], -17.4% (inactive) in [2], 2.92% (inactive) in [4] and -15.6% (inactive) in [9]. The nuclei count in experiment [2] was determined as 128%. Further, the z-score in experiment [3] (setting [10]) was 0.944; in [3] (setting [11]), 1.82; in experiment [3] (setting [12]) it was -0.786. Also, in experiment [5], the fluorescence slope was -0.439 (inactive). Further, the NADPH fluorescence slope in experiment [6] was -1.7e-05 (inactive). Also, the slope in experiment [7] is 0.00517 (inactive). Also, the result in experiment [8] was inactive.
Take `COc1cc(-c2nn3c(C4CCCCC4)nnc3s2)cc(OC)c1OC`: in [1], the cell count was 535. For the same compound, the inhibition in experiment [1] is -28.6% (inactive); in experiment [2] it was -115% (inactive); in experiment [4] it was -7.86% (inactive); in experiment [9] it was 12.1% (inactive). The nuclei count in [2] stood at 167%. Also, the z-score in experiment [3] (setting [10]) was -1.15; in [3] (setting [11]) it was 0.143; in [3] (setting [12]), 1.4. In addition, in [5], the fluorescence slope is -0.479 (inactive). For the same compound, in experiment [6], the NADPH fluorescence slope was -0.000183 (inactive). Further, the slope in experiment [7] was 0.00564 (inactive). Also, the outcome in experiment [8] was inactive.
For `COc1ccc(Cn2c(=O)c3c(nc(NCCO)n3C)n(C)c2=O)cc1`, in [1], the cell count came out at 336. The inhibition in [1] was -3.5% (inactive); in [2], -129% (inactive); in experiment [4], -0.624% (inactive); in [9], -14.7% (inactive). The compound further registered a nuclei count in experiment [2] of 131%. Also, the z-score in experiment [3] (setting [10]) was -0.216; in experiment [3] (setting [11]) it was 1.13; in experiment [3] (setting [12]) it was 0.242. Further, the fluorescence slope in experiment [5] is -0.369 (inactive). The NADPH fluorescence slope in experiment [6] is 3.5e-05 (inactive). Moreover, the slope in [7] was 0.00827 (inactive). In addition, in [8], the compound was classed as inactive.
On to `COc1ccccc1C(CC(=O)Nc1nccs1)c1ccco1` (centres undefined), for which the cell count in experiment [1] came out at 354. Besides, the inhibition in experiment [1] is -14.3% (inactive); in experiment [2], -98.9% (inactive); in [4], 1.75% (inactive); in experiment [9] it was 31.8% (inactive). For the same compound, in experiment [2], the nuclei count worked out at 155%. In addition, the z-score in experiment [3] (setting [10]) is -0.704; in experiment [3] (setting [11]), -0.887; in experiment [3] (setting [12]) it was -0.714. The fluorescence slope in experiment [5] is -0.398 (inactive). In experiment [6], the NADPH fluorescence slope was -7.2e-05 (inactive). For the same compound, the slope in [7] was 0.00663 (inactive). In addition, the result in experiment [8] was inactive.

The record behind these values is PubChem BioAssay.
